The source made the active and inactive calls. The rule behind the calls is not given here.
Experiments:
A-375 [1] = experiment: Antimetastatic activity in human A375 assessed as inhibition of cell migration rate at 1 nM incubated up to 24 hrs by scratch wound healing assay; type: functional, cell-based
Method in brief: (§1)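 Scratch wound healing assay. The cell-free zone was followed over time up to 24 h, with untreated control wells as reference. Closure was quantified as migration rate.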

A549 [2] = experiment: Induction of apoptosis related protein expression in human A549 cells assessed as increase in p21 expression at 20 uM incubated for 12 hrs by apoptosis antibody array; type: functional, cell-based
A549 [3] = experiment: Induction of DNA damage in human A549 cells by SERS spectral analysis; type: functional, cell-based
A-375 [4] = experiment: Induction of apoptosis in human A375 cells at 1 uM by APOP assay; type: functional, cell-based
A549 [5] = experiment: Induction of apoptosis in human A549 cells at 1 uM by APOP assay; type: functional, cell-based
Method in brief: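 APOPercentage dye uptake in treated A549 cells, which stain purple-red in early apoptosis when phosphatidylserine is translocated. Accumulated dye was then quantified against unstained untreated controls.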

A549 [6] = experiment: Inhibition of colony formation in human A549 cells at 1 nM by crystal violet staining based assay; type: functional, cell-based
[7] = Antioxidant activity assessed as hydroxyl radical scavenging activity at 1 to 1000 ug/ml incubated for 1 hr; type: functional
A-375 [8] = experiment: Induction of DNA fragmentation in human A375 cells after 3 hrs by chemometec-DNA fragmentation assay relative to control; type: functional, cell-based
A549 [9] = experiment: Induction of intracellular ROS generation in human A549 cells at 1 uM by DCFDA dye based fluorescence assay relative to control; type: functional
Method in brief: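 Intracellular ROS in A549 cells was measured with the DCFDA probe over 1-100 µM, with paclitaxel as positive control. Readout is fold change in fluorescence intensity relative to untreated control.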

A549 [10] = experiment: Induction of apoptosis related protein expression in human A549 cells assessed as increase in Cyt-c expression at 20 uM incubated for 12 hrs by apoptosis antibody array; type: functional, cell-based
A549 [11] = experiment: Induction of apoptosis related protein expression in human A549 cells assessed as increase in p53 expression at 20 uM incubated for 12 hrs by apoptosis antibody array; type: functional, cell-based
A549 [12] = experiment: Induction of apoptosis related protein expression in human A549 cells assessed as increase in TNFalpha/beta expression at 20 uM incubated for 12 hrs by apoptosis antibody array; type: functional, cell-based
A-375 [13] = experiment: Induction of apoptosis in human A375 cells assessed as induction of nuclear changes with DNA fragmentation at 1 uM by Hoechst 33342 nuclear staining based assay; type: functional, cell-based
Method in brief: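 Hoechst 33342 nuclear staining of treated A549 or A375 cells. Nuclear condensation and fragmentation were examined by fluorescence microscopy against untreated control.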

A549 [14] = experiment: Induction of apoptosis in human A549 cells assessed as cytochrome-c release after 4 to 12 hrs by spectrophotometry; type: functional, cell-based
[15] = Antioxidant activity assessed as DPPH radical scavenging activity at 1 to 1000 ug/ml incubated for 30 mins by spectrophotometry; type: functional
A549 [16] = experiment: Induction of apoptosis related protein expression in human A549 cells assessed as increase in CD40 expression at 20 uM incubated for 12 hrs by apoptosis antibody array; type: functional, cell-based
A-375 [17] = experiment: Induction of apoptosis in human A375 cells at 1 uM incubated for 24 hrs by FITC-Annexin V staining based assay (reference value: 0.03 +/- 0.9%); type: functional
A549 [18] = experiment: Induction of apoptosis related protein expression in human A549 cells assessed as increase in CD40L expression at 20 uM incubated for 12 hrs by apoptosis antibody array; type: functional, cell-based
A549 [19] = experiment: Induction of apoptosis in human A549 cells assessed as early apoptotic cells level at 1 uM incubated for 24 hrs by FITC-Annexin V staining based assay (reference value: 0.01%); type: functional
A549 [20] = experiment: Induction of morphological changes in human A549 cells assessed as change in shape of cells from spindle to spherical at 1 uM by atomic force microscopy; type: functional, cell-based
A-375 [21] = experiment: Induction of cell cycle arrest in human A375 cells assessed as accumulation at S phase at 10 nM by propodium iodide staining based flow cytometric analysis; type: functional
Method in brief: (§2)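 DNA was stained with propidium iodide and analysed by flow cytometry. Histograms give the fraction of cells in G0/G1, S and G2/M phases.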

A-375 [22] = experiment: Induction of morphological changes in human A375 cells assessed as induction of membrane breakage, blebbing and leakage of intracellular components at 1 uM by atomic force microscopy; type: functional, cell-based
A-375 [23] = experiment: Induction of cell cycle arrest in human A375 cells assessed as accumulation at G0/G1 phase at 10 nM by propodium iodide staining based flow cytometric analysis; type: functional; method in brief: as §2
A549 [24] = experiment: Cytotoxicity in human A549 cells assessed as reduction in cell proliferation at 0.001 to 100 uM incubated for 24 to 48 hrs by BrdU incorporation assay; type: functional, cell-based
Method in brief: (§3)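 BrdU incorporation assay read colorimetrically. Absorbance of the developed colour is proportional to the BrdU incorporated into cells, taken as a measure of proliferation.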

A549 [25] = experiment: Inhibition of mitochondrial membrane potential in human A549 cells at 1 uM by TMRE staining based assay; type: functional, cell-based
A-375 [26] = experiment: Induction of mitochondrial membrane potential changes in human A375 cells at 1 uM by JC1 staining based fluorimetry; type: functional, cell-based
Method in brief: (§4)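 Mitochondrial membrane potential was assessed with the ratiometric dye JC1. Depolarization appears as lower red and higher green fluorescence, and the red/green intensity ratio was quantified.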

A549 [27] = experiment: Induction of apoptosis in human A549 cells assessed as increase in caspase-9 levels at 1 uM incubated for 12 hrs by spectrofluorometry; type: functional, cell-based
A-375 [28] = experiment: Cytotoxicity in human A375 cells assessed as reduction in cell viability at 0.001 to 100 uM incubated for 24 to 48 hrs by LDH assay; type: functional, cell-based
Method in brief: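 LDH released into the culture medium after plasma membrane damage was quantified and expressed as percentage cytotoxicity.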

A549 [29] = experiment: Induction of apoptosis in human A549 cells assessed as necrosis cells level at 1 uM incubated for 24 hrs by FITC-Annexin V staining based assay (reference value: 0.3%); type: functional
A-375 [30] = experiment: Induction of apoptosis in human A375 cells assessed as cytochrome-c release after 4 to 12 hrs by spectrophotometry; type: functional, cell-based
A549 [31] = experiment: Antimetastatic activity in human A549 cells assessed as inhibition of cell migration rate at 1 nM incubated up to 24 hrs by scratch wound healing assay; type: functional, cell-based; method in brief: as §1
A549 [32] = experiment: Induction of apoptosis related protein expression in human A549 cells assessed as increase in HSP60 expression at 20 uM incubated for 12 hrs by apoptosis antibody array; type: functional, cell-based
A549 [33] = experiment: Cytotoxicity in human A549 cells assessed as reduction in cell viability incubated for 48 hrs by MTT assay; type: functional, cell-based; settings: Homo sapiens, A549, 48 h; read-out: IC50
Method in brief: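 MTT viability assay on A375 melanoma, A549 lung adenocarcinoma and WI-38 normal lung fibroblast cells after 24 and 48 h treatment. IC50 values are in µM, expressed as mean ± SD.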

A-375 [34] = experiment: Cytotoxicity in human A375 cells assessed as reduction in cell proliferation at 0.001 to 100 uM incubated for 24 to 48 hrs by BrdU incorporation assay; type: functional, cell-based; method in brief: as §3
A549 [35] = experiment: Induction of apoptosis in human A549 cells assessed as cytochrome-c release after 3 to 4 hrs by Raman spectral imaging analysis; type: functional, cell-based
A549 [36] = experiment: Induction of mitochondrial membrane potential changes in human A549 cells at 1 uM by JC1 staining based fluorimetry; type: functional, cell-based; method in brief: as §4

What does the source list for COc1cc(C2Oc3cc(-c4cc(=O)c5c(O)cc(O)cc5o4)ccc3OC2/C=C2\C(=O)ON=C2c2ccc(Cl)cc2)ccc1O (stereo unspecified)?
Activity (A-375 [1]): Active; Activity (A549 [2]): Active; Activity (A549 [3]): Active; Activity (A-375 [4]): Active; Activity (A549 [5]): Active; inhibition (A549 [6]): Active; Activity [7]: Dose-dependent effect; Activity (A-375 [8]): Active; fold change (FC) (A549 [9]): >3; Activity (A549 [10]): inactive; Activity (A549 [11]): Active; Activity (A549 [12]): Active; Activity (A-375 [13]): Active; Activity (A549 [14]): Active; Activity [15]: inactive; Activity (A549 [16]): Active; Activity (A-375 [17]): 39%; Activity (A549 [18]): Active; Activity (A549 [19]): 9%; Activity (A549 [20]): Active; Activity (A-375 [21]): Active; Activity (A-375 [22]): Active; Activity (A-375 [23]): Active; Activity (A549 [24]): Active; inhibition (A549 [25]): Active; Activity (A-375 [26]): Active; Activity (A549 [27]): Active; Activity (A-375 [28]): Active; Activity (A549 [29]): 13%; Activity (A-375 [30]): Active; Activity (A549 [31]): Active; Activity (A549 [32]): Active; IC50 (A549 [33]): 1200 nM; Activity (A-375 [34]): Active; Activity (A549 [35]): Active; Activity (A549 [36]): Active
